Experimental data taken from ChEMBL document CHEMBL1127496, “The structural basis of camptothecin interactions with human serum albumin: impact on drug stability” (J Med Chem, 1994).

Tests used:
[1] = Half-life in PBS buffer solution in the absence of human serum albumin; format: ADME; details: PBS buffer without human serum albumin
Summary of the method: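 Lactone hydrolysis at 1 μM drug in PBS pH 7.40 ± 0.05, 37 °C, with or without 290 μM HSA. Aliquots taken at mixing and every 5 min, diluted in water, then run on C18 reversed-phase HPLC with fluorescence detection of lactone and carboxylate. t1/2 from nonlinear least-squares fit of lactone decay. At least three independent kinetic runs.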

[2] = Half-life in PBS buffer solution in the presence of human serum albumin; format: ADME; details: PBS buffer with human serum albumin
Homo sapiens [3] = species: Homo sapiens; experiment: Excited-state lifetime value for lactone form of compound bound to human serum albumin; format: ADME
Summary of the method: (§1)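 Phase-shift lifetimes, 30 MHz modulation, no polarizers, long-pass emission filters, in PBS pH 7.4 at 37 °C. Drug 20 μM (lactone or carboxylate form) titrated with HSA. Lifetimes corrected for HSA background (τH 3.2 ns, fH weighting). Bound lifetime τB extrapolated to infinite HSA by nonlinear least-squares fit to τC = τB + b·exp(−c[HSA]). Triplicate runs.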

[4] = Excited-state lifetime value for free lactone form of compound in solution; format: ADME
Summary of the method: (§2)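 Phase-shift fluorescence lifetime, 30 MHz modulated excitation, no polarizers, long-pass emission filters. Measured on 20 μM lactone or carboxylate form in HSA-free PBS, pH 7.40 ± 0.05, 37 °C. Carboxylate made by mixing DMSO stock 1:1 with PBS pH 10.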

Albumin [5] = target: T1, Albumin (Homo sapiens, UniProt P02768); experiment: Binding parameter of the lactone form to human serum albumin; n value
T1 sequence (P02768 whole entry): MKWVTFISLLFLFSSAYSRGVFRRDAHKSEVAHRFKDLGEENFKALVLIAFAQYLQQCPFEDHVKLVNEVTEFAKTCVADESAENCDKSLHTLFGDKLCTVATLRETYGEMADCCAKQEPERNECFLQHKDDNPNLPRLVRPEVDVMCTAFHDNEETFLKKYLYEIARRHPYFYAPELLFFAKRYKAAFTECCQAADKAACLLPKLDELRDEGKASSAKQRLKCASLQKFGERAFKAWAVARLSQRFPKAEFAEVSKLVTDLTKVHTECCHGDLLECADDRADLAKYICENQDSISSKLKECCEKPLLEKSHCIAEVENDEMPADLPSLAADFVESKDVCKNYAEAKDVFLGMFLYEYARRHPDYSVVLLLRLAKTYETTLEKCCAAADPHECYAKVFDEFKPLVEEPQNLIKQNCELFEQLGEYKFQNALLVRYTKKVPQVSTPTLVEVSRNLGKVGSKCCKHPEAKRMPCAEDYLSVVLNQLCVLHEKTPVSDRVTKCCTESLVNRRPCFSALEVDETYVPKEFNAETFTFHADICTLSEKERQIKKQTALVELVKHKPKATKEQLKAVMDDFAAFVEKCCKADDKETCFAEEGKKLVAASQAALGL
Summary of the method: (§3)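 Fluorescence lifetime titration in PBS, pH 7.40 ± 0.05, 37 °C. Total drug 20 μM, lactone or carboxylate form (carboxylate stock made by mixing DMSO stock 1:1 with PBS pH 10), titrated with varying HSA. Phase-shift lifetimes at 30 MHz modulation. Free fraction (τ − τB)/(τF − τB) plotted against log amino-acid residue concentration. K and n obtained by nonlinear least-squares fit to K = [Db]/([Df][aa]^n).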

[6] = Excited-state lifetime value for free carboxylate form of compound in solution; format: ADME; summary of the method: as §2
Homo sapiens [7] = species: Homo sapiens; experiment: Excited-state lifetime value for carboxylate form of compound bound to human serum albumin; format: ADME; details: in vitro; summary of the method: as §1
Albumin [8] = target: T1, Albumin; experiment: Association constant for the binding of the lactone form to human serum albumin;(M aa)e-1; summary of the method: as §3
Albumin [9] = target: T1, Albumin; experiment: Binding parameter of the carboxylate form to human serum albumin; n value; summary of the method: as §3
Albumin [10] = target: T1, Albumin; experiment: Association constant for the binding of the carboxylate form to human serum albumin;(M aa)e-1; summary of the method: as §3

Compound	half-life [1]	half-life [2]	T bound (Homo sapiens [3])	T free [4]	Activity (Albumin [5])	T free [6]	T bound (Homo sapiens [7])	K (Albumin [8])	Activity (Albumin [9])	K (Albumin [10])
CCc1c2c(nc3ccc(O)cc13)-c1cc3c(c(=O)n1C2)COC(=O)[C@]3(O)CC [7-ETHYL-10-HYDROXYCAMPTOTHECIN]	19.9 min	–	–	–	–	–	–	–	–	–
CC[C@@]1(O)C(=O)OCc2c1cc1n(c2=O)Cc2cc3c(N)cccc3nc2-1 [9-AMINOCAMPTOTHECIN]	17.9 min	23.4 min	–	–	–	–	–	–	–	–
CC[C@@]1(O)C(=O)OCc2c1cc1n(c2=O)Cc2cc3cc(O)ccc3nc2-1 [HYDROXYCAMPTOTHECIN]	22.1 min	21.1 min	5.4 ns	4 ns	1.7	4 ns	5.5 ns	130 1/Maa	1.7	260 1/Maa
CC[C@@]1(O)C(=O)OCc2c1cc1n(c2=O)Cc2cc3c(CN(C)C)c(O)ccc3nc2-1 [TOPOTECAN]	22.8 min	28.9 min	6 ns	6 ns	–	6.1 ns	6.1 ns	–	–	–
CC[C@@]1(O)C(=O)OCc2c1cc1n(c2=O)Cc2cc3ccccc3nc2-1 [CAMPTOTHECIN]	23.8 min	12.5 min	2.7 ns	4.2 ns	1.8	4.3 ns	1.3 ns	30 1/Maa	2.3	4700 1/Maa
CCc1c2c(nc3ccc(C4CCN(C(=O)OC)CC4)cc13)-c1cc3c(c(=O)n1C2)COC(=O)C3(O)CC (stereo not drawn)	25.6 min	29 min	3.7 ns	3.7 ns	–	4 ns	4 ns	–	–	–
CCC1(O)C(=O)OCc2c1cc1n(c2=O)Cc2cc3cc4c(cc3nc2-1)OCO4 (stereo not drawn)	31.7 min	20.7 min	1.3 ns	2 ns	1.3	2.4 ns	1.3 ns	10 1/Maa	1.7	2200 1/Maa
CCC1(O)C(=O)OCc2c1cc1n(c2=O)Cc2cc3c(Cl)c4c(cc3nc2-1)OCO4 (stereo not drawn)	34.6 min	16.9 min	1.9 ns	1.9 ns	–	2.5 ns	1.1 ns	–	1.6	1200 1/Maa
